Results published in ChEMBL document CHEMBL1154352, “Toll-like receptor 7 selective synthetic oligoribonucleotide agonists: synthesis and structure-activity relationship studies” (J Med Chem, 2009).
The source made the active and inactive calls. No cut-off for these calls is given here.

How the values were obtained:
[1] = target: T1, Toll-like receptor 7 (Homo sapiens) (UniProt Q9NYK1); assay: Activation of human TLR7 expressed in HEK293XL assessed as fold induction of NF-kappaB activity at 50 ug/ml after 18 hrs by reporter gene assay relative to control
T1 sequence (whole entry): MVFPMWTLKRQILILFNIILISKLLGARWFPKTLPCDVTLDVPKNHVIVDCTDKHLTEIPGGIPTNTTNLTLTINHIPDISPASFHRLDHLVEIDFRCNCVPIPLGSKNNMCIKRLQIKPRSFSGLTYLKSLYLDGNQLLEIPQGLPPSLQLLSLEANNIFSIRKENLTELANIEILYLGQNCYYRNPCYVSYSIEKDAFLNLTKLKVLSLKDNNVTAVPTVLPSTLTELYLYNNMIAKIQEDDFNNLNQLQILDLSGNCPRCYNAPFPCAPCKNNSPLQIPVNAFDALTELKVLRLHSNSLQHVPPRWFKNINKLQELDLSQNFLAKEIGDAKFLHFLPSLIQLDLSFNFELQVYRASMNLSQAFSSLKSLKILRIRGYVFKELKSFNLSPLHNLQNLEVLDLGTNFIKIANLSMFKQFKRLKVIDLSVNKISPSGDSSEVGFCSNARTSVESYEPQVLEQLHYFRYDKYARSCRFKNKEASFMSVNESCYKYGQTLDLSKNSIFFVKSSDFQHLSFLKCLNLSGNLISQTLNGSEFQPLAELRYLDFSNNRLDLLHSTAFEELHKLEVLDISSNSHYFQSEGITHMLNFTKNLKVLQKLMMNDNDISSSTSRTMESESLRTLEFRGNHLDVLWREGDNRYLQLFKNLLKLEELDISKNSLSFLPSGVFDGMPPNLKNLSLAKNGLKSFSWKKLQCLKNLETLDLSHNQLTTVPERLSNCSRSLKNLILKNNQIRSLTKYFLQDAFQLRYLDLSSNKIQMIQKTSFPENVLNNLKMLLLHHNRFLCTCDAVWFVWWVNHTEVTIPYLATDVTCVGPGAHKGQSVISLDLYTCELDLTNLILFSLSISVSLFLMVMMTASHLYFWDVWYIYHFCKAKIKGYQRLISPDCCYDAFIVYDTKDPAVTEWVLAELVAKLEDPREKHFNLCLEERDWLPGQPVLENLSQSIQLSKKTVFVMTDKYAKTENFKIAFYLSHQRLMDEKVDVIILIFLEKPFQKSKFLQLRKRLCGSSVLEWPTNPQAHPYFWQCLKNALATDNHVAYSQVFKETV
Method in brief: (§1)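 HEK293 cells stably expressing human TLR7 or TLR8, transiently transfected with SEAP reporter plasmid; medium replaced, SIMRA compounds added, 18 h incubation. Supernatant SEAP measured by QuantiBlue; expressed as fold increase in NF-κB activity over PBS control. Tabulated data at 50 μg/mL, representative of three independent experiments.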

[2] = system: PBMC; assay: Immunomodulatory activity in human PBMC assessed as induction of IFN-alpha at 100 ug/ml after 24 hrs
[3] = target: T2, Toll-like receptor 8 (Homo sapiens) (UniProt Q9NR97); assay: Activation of human TLR8 expressed in HEK293XL assessed as fold induction of NF-kappaB activity at 50 ug/ml after 18 hrs by reporter gene assay relative to control; method in brief: as §1
T2 sequence (whole entry): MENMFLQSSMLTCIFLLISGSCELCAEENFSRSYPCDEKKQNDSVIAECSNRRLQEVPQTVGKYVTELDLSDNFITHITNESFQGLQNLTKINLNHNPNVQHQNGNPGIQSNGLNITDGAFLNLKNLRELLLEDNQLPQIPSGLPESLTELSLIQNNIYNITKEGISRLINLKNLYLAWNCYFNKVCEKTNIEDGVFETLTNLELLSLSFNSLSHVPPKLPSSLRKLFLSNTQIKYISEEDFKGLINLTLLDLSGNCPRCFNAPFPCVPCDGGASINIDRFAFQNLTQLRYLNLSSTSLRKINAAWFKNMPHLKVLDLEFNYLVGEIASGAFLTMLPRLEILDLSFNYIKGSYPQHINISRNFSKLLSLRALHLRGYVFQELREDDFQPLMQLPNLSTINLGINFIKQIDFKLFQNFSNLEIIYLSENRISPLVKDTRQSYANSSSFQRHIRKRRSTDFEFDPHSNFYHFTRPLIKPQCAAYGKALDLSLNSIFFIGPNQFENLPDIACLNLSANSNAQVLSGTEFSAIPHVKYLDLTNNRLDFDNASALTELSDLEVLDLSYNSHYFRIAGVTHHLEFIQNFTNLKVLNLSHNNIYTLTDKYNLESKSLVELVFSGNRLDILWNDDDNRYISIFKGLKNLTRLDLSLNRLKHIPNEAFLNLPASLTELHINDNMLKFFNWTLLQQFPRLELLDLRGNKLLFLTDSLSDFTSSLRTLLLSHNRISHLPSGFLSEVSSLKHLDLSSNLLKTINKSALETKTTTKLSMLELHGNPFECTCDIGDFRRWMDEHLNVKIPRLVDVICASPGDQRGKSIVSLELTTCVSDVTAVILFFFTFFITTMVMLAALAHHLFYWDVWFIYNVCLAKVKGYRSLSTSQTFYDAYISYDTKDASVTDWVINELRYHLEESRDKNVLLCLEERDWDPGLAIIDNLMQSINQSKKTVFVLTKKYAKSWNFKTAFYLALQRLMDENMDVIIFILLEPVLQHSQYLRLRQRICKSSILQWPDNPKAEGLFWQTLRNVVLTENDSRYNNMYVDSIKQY

[4] = target: Toll-like receptor 3 (Homo sapiens) (UniProt O15455); assay: Activation of human TLR3 expressed in HEK293 assessed as induction of NF-kappaB activity reporter gene assay; assay type: cell-based
Toll-like receptor 3 (Homo sapiens), sequence (O15455 whole entry): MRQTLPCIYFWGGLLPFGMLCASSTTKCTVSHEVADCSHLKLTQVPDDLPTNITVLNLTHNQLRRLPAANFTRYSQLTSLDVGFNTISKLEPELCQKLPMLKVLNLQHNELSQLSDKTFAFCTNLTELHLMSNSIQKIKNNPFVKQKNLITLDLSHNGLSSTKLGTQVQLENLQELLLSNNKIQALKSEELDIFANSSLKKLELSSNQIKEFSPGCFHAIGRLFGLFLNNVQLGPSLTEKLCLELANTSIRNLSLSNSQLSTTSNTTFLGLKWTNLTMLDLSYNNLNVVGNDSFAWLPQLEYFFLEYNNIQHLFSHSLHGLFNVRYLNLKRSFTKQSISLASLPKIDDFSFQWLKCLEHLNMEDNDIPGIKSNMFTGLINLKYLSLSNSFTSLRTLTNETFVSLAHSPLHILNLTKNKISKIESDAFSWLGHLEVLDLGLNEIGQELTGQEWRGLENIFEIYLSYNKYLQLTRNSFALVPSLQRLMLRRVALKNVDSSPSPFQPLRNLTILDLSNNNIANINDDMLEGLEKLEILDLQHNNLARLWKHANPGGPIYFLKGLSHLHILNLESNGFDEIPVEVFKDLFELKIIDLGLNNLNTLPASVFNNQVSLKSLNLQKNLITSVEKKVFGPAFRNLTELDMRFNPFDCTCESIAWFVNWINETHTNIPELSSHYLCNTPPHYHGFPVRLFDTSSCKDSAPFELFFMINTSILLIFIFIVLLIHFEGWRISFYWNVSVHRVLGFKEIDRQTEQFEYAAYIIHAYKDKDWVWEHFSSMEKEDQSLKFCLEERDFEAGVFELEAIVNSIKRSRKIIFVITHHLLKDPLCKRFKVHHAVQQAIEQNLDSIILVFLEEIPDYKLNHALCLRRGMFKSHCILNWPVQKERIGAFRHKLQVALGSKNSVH

[5] = system: PBMC; assay: Immunomodulatory activity in human PBMC assessed as induction of TNFalpha at 100 ug/ml after 24 hrs; assay type: functional, cell-based
Method in brief: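 Human PBMCs plated at 5 × 10^6 cells/mL; compounds dissolved in PBS added at various concentrations, 37 °C for 24 h. Supernatant cytokines/chemokines quantified with human Luminex multiplex kit.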

[6] = system: Splenocyte; assay: Immunomodulatory activity in C57BL/6 mouse splenocytes bearing TLR7 receptor assessed as IL12 release at 100 ug/ml after 24 hrs by ELISA; assay type: functional, cell-based
Method in brief: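 C57BL/6 splenocytes in RPMI 1640 with 10% FBS, penicillin/streptomycin, 2 mM L-glutamine, plated at 5 × 10^6 cells/mL; compounds in PBS added, 37 °C for 24 h. Supernatant IL-12 and IL-6 by ELISA; representative of three independent experiments.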

SMILES | fold change (FC) [1] | IFN-alpha [2] [pg/mL] | fold change (FC) [3] | Activity [4] | Activity [5] [pg/mL] | Activity [6]
Nc1ccn([C@@H]2O[C@H](COP(=O)(S)O[C@H]3[C@@H](O)[C@H](n4cnc5c(N)ncnc54)O[C@@H]3CO)[C@@H](OP(=O)(S)OC[C@H]3O[C@@H](n4ccc(=O)[nH]c4=O)[C@H](O)[C@@H]3OP(=O)(S)OC[C@H]3O[C@@H](n4ccc(=O)[nH]c4=O)[C@H](O)[C@@H]3OP(=O)(S)OC[C@H]3O[C@@H](n4ccc5c(=O)[nH]c(N)nc54)[C@H](O)[C@@H]3OP(=O)(S)OC[C@H]3O[C@@H](n4cnc5c(N)ncnc54)[C@H](O)[C@@H]3OP(=O)(S)OC[C@H]3O[C@@H](n4cnc5c(N)ncnc54)[C@H](O)[C@@H]3OP(=O)(S)OC[C@H]3O[C@@H](n4ccc5c(=O)[nH]c(N)nc54)[C@H](O)[C@@H]3OP(=O)(S)OC[C@H]3O[C@@H](n4ccc(N)nc4=O)[C@H](O)[C@@H]3OP(=O)(S)OC[C@H]3O[C@@H](n4ccc(=O)[nH]c4=O)[C@H](O)[C@@H]3OP(=O)(S)OC[C@H]3O[C@@H](n4ccc(=O)[nH]c4=O)[C@H](O)[C@@H]3OP(=O)(S)OCC(O)COP(=O)(S)O[C@H]3[C@@H](O)[C@H](n4ccc(=O)[nH]c4=O)O[C@@H]3COP(=O)(S)O[C@H]3[C@@H](O)[C@H](n4ccc(=O)[nH]c4=O)O[C@@H]3COP(=O)(S)O[C@H]3[C@@H](O)[C@H](n4ccc(N)nc4=O)O[C@@H]3COP(=O)(S)O[C@H]3[C@@H](O)[C@H](n4ccc5c(=O)[nH]c(N)nc54)O[C@@H]3COP(=O)(S)O[C@H]3[C@@H](O)[C@H](n4cnc5c(N)ncnc54)O[C@@H]3COP(=O)(S)O[C@H]3[C@@H](O)[C@H](n4cnc5c(N)ncnc54)O[C@@H]3COP(=O)(S)O[C@H]3[C@@H](O)[C@H](n4ccc5c(=O)[nH]c(N)nc54)O[C@@H]3COP(=O)(S)O[C@H]3[C@@H](O)[C@H](n4ccc(=O)[nH]c4=O)O[C@@H]3COP(=O)(S)O[C@H]3[C@@H](O)[C@H](n4ccc(=O)[nH]c4=O)O[C@@H]3COP(=O)(S)O[C@H]3[C@@H](O)[C@H](n4ccc(N)nc4=O)O[C@@H]3COP(=O)(S)O[C@H]3[C@@H](O)[C@H](n4cnc5c(N)ncnc54)O[C@@H]3CO)[C@H]2O)c(=O)n1 (stereo partly specified) | 23.7 | 218 | 2 | inactive | 170 | Active
Nc1ccn([C@@H]2O[C@H](COP(=O)(S)O[C@H]3[C@@H](O)[C@H](n4cnc5c(=O)[nH]c(N)nc54)O[C@@H]3COP(=O)(S)O[C@H]3[C@@H](O)[C@H](n4ccc(=O)[nH]c4=O)O[C@@H]3COP(=O)(S)OCCCO)[C@@H](OP(=O)(S)OC[C@H]3O[C@@H](n4ccc(=O)[nH]c4=O)[C@H](O)[C@@H]3OP(=O)(S)OC[C@H]3O[C@@H](n4cnc5c(=O)[nH]c(N)nc54)[C@H](O)[C@@H]3OP(=O)(S)OC[C@H]3O[C@@H](n4ccc(N)nc4=O)[C@H](O)[C@@H]3OP(=O)(S)OC[C@H]3O[C@@H](n4ccc(=O)[nH]c4=O)[C@H](O)[C@@H]3OP(=O)(S)OC[C@H]3O[C@@H](n4ccc(=O)[nH]c4=O)[C@H](O)[C@@H]3OP(=O)(S)OC[C@H]3O[C@@H](n4cnc5c(=O)[nH]c(N)nc54)[C@H](O)[C@@H]3OP(=O)(S)OC[C@H]3O[C@@H](n4ccc(=O)[nH]c4=O)[C@H](O)[C@@H]3OP(=O)(S)OC[C@H]3O[C@@H](n4cnc5c(=O)[nH]c(N)nc54)[C@H](O)[C@@H]3OP(=O)(S)OCC(O)COP(=O)(S)O[C@H]3[C@@H](O)[C@H](n4cnc5c(=O)[nH]c(N)nc54)O[C@@H]3COP(=O)(S)O[C@H]3[C@@H](O)[C@H](n4ccc(=O)[nH]c4=O)O[C@@H]3COP(=O)(S)O[C@H]3[C@@H](O)[C@H](n4cnc5c(=O)[nH]c(N)nc54)O[C@@H]3COP(=O)(S)O[C@H]3[C@@H](O)[C@H](n4ccc(=O)[nH]c4=O)O[C@@H]3COP(=O)(S)O[C@H]3[C@@H](O)[C@H](n4ccc(=O)[nH]c4=O)O[C@@H]3COP(=O)(S)O[C@H]3[C@@H](O)[C@H](n4ccc(N)nc4=O)O[C@@H]3COP(=O)(S)O[C@H]3[C@@H](O)[C@H](n4cnc5c(=O)[nH]c(N)nc54)O[C@@H]3COP(=O)(S)O[C@H]3[C@@H](O)[C@H](n4ccc(=O)[nH]c4=O)O[C@@H]3COP(=O)(S)O[C@H]3[C@@H](O)[C@H](n4ccc(N)nc4=O)O[C@@H]3COP(=O)(S)O[C@H]3[C@@H](O)[C@H](n4cnc5c(=O)[nH]c(N)nc54)O[C@@H]3COP(=O)(S)O[C@H]3[C@@H](O)[C@H](n4ccc(=O)[nH]c4=O)O[C@@H]3COP(=O)(S)OCCCO)[C@H]2O)c(=O)n1 (stereo partly specified) | 0.5 | 81.6 | 9.2 | inactive | 260 | –
